Measured values pooled from the literature.
Compare with care: the assays were run in different laboratories. Converted amounts (≈) assume the structure as drawn.
Organism: Escherichia coli
Effect on: microbial growth

| Compound | test | test system | conditions | MIC [µg/mL] |
| --- | --- | --- | --- | --- |
| CC(C)Oc1c(NC(=O)c2ccc(NC(=O)[C@H](CC(N)=O)NC(=O)c3ccc(CNC(=O)c4ccc(C#N)cc4)cc3)cc2)ccc(C(=O)Nc2ccc(C(=O)O)cc2)c1O | – | DSM1116 | – | > 64 |
| N=C(N)c1ccc(OCc2ccccc2COc2ccc(C(=N)N)cc2)cc1 | broth dilution | ATCC25922 | – | > 200 |
| Cc1ccc2nc(-c3ccc(F)cc3)[nH]c2c1 | broth dilution | ATCC25922 | – | 64 (≈ 283 µM) |
| N=C(N)c1ccccc1OCc1cccc(COc2ccccc2C(=N)N)c1 | – | BW25113 | – | > 200 |
| Clc1ccc(-c2nc3ccccc3[nH]2)cc1Cl | broth dilution | ATCC25922 | – | 32 (≈ 122 µM) |
| CC1(C)S[C@@H]2[C@H](NC(=O)[C@H](N)c3ccccc3)C(=O)N2[C@H]1C(=O)O | broth dilution | ATCC25922 | – | 8 (≈ 22.9 µM) |
| CC(C)Oc1c(NC(=O)c2ccc(NC(=O)[C@H](CC(N)=O)NC(=O)c3ccc(NC(=O)c4ccc(C#N)c(F)c4)cc3)cc2)ccc(C(=O)Nc2ccc(C(=O)O)cc2)c1O | – | DSM1116 | – | 0.25 (≈ 0.301 µM) |
| N=C(N)c1ccc(OCc2ccc3ccc(COc4ccc(C(=N)N)cc4)cc3c2)cc1 | – | BW25113 | 20 h | > 200 |
| Oc1cccc(-c2nc3ccccc3[nH]2)c1 | broth dilution | ATCC25922 | – | 64 (≈ 304 µM) |
| CC(C)Oc1c(NC(=O)c2ccc(NC(=O)[C@H](CC(N)=O)NC(=O)c3ccc(NC(=O)c4ccc(S(C)(=O)=O)cc4)cc3)cc2)ccc(C(=O)Nc2ccc(C(=O)O)cc2)c1O | – | DSM1116 | – | 2 (≈ 2.31 µM) |
